# Source: ChEMBL document CHEMBL1811873, “Peroxisome proliferator-activated receptor agonists with phenethylphenylphthalimide skeleton derived from thalidomide-related liver X receptor antagonists: relationship between absolute configuration and subtype selectivity” (Bioorg Med Chem, 2011)
# Calls of active or inactive are those of the source. The calls are words filed in the database; no cut-off is given here.
# How the values were obtained:
# [1] = molecular target: T1, Peroxisome proliferator-activated receptor alpha (Homo sapiens) (UniProt Q07869); assay: Agonist activity at human PPARalpha expressed in HEK293 after 8 hrs by luciferase reporter gene assay relative to fenofibric acid; type: functional, cell-based
# T1 sequence (whole entry): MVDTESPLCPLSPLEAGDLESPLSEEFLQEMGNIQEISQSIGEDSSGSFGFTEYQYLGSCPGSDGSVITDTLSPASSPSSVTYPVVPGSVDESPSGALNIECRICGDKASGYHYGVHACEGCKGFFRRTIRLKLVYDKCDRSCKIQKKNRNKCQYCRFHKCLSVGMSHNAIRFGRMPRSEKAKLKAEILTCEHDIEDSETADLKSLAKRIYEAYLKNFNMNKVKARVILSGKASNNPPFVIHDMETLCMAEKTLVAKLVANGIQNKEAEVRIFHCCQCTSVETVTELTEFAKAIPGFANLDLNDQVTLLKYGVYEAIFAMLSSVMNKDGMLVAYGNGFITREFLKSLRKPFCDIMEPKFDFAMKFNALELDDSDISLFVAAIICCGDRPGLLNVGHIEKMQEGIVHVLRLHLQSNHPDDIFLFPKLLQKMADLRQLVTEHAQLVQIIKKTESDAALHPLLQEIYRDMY
# Method in brief: (§1)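 GAL4N-hPPAR LBD chimera with TK-MH100x4-LUC reporter in calcium-phosphate-transfected HEK293 (DMEM, 5% FBS), compounds added 8 h post-transfection. Luciferase was normalized to β-galactosidase. Percent efficacy (Emax) was taken at the maximal stimulatory response relative to 10 µM fenofibric acid (PPARα), 100 nM GW501516 (PPARδ) or 10 µM ciglitazone (PPARγ). Triplicate, at least twice.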
# [2] = molecular target: T2, Peroxisome proliferator-activated receptor alpha (Homo sapiens, UniProt Q07869); assay: Agonist activity at human PPARalpha expressed in HEK293 after 8 hrs by luciferase reporter gene assay; type: functional, cell-based
# T2 sequence (Q07869 whole entry): T1 sequence (whole entry)
# Method in brief: (§2)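 HEK293 cells grown in DMEM with 5% FBS at 37 °C in 5% CO2 were calcium-phosphate co-transfected with CMX-GAL4N-hPPAR LBD (subtype-specific), TK-MH100x4-LUC reporter and CMX β-galactosidase for normalization. Compounds were added 8 h post-transfection. Luciferase was read by luminometer and β-galactosidase by plate reader. Values are normalized averages; triplicate, repeated at least twice.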
# [3] = molecular target: T3, Peroxisome proliferator-activated receptor delta (Homo sapiens) (UniProt Q03181); assay: Agonist activity at human PPARdelta expressed in HEK293 after 8 hrs by luciferase reporter gene assay relative to GW501516; type: functional, cell-based; method in brief: as §1
# T3 sequence (whole entry): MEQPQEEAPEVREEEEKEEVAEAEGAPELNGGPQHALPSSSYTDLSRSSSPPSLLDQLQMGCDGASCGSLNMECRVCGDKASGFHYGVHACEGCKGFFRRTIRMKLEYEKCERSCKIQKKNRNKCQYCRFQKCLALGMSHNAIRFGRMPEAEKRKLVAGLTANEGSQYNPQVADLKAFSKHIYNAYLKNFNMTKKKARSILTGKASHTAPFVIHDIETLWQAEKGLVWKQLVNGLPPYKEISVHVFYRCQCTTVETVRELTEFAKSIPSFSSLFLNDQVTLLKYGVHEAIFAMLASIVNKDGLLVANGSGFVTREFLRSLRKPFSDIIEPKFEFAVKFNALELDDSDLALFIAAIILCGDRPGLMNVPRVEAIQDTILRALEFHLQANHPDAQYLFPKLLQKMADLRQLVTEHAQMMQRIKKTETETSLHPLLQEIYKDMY
# [4] = molecular target: T4, Peroxisome proliferator-activated receptor delta (Homo sapiens, UniProt Q03181); assay: Agonist activity at PPARdelta expressed in HEK293 after 8 hrs by luciferase reporter gene assay; type: functional, cell-based; method in brief: as §2
# T4 sequence (Q03181 whole entry): T3 sequence (whole entry)
# [5] = molecular target: T5, Peroxisome proliferator-activated receptor gamma (Homo sapiens) (UniProt P37231); assay: Agonist activity at PPARgamma expressed in HEK293 after 8 hrs by luciferase reporter gene assay relative to ciglitazone; type: functional, cell-based; method in brief: as §1
# T5 sequence (whole entry): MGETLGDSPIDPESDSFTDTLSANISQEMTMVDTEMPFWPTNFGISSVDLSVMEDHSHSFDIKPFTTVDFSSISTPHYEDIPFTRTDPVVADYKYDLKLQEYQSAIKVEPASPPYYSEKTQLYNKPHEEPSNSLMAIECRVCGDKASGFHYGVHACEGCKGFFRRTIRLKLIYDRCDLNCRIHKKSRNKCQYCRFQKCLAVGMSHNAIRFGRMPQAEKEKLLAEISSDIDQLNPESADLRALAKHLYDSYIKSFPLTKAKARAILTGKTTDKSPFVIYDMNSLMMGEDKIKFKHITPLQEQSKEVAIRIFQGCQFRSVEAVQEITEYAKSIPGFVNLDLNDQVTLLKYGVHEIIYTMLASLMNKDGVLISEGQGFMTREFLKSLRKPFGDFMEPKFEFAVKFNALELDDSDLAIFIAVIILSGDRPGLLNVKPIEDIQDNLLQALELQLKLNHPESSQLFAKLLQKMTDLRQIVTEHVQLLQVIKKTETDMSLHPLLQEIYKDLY
# [6] = molecular target: T6, Peroxisome proliferator-activated receptor gamma (Homo sapiens, UniProt P37231); assay: Agonist activity at PPARgamma expressed in HEK293 after 8 hrs by luciferase reporter gene assay; type: functional, cell-based; method in brief: as §2
# T6 sequence (P37231 whole entry): T5 sequence (whole entry)
# [7] = molecular target: T7, Bile acid receptor (Homo sapiens) (UniProt Q96RI1); assay: Agonist activity at FXR transfected in HEK293 cells by luciferase reporter gene assay; type: functional, cell-based
# T7 sequence (whole entry): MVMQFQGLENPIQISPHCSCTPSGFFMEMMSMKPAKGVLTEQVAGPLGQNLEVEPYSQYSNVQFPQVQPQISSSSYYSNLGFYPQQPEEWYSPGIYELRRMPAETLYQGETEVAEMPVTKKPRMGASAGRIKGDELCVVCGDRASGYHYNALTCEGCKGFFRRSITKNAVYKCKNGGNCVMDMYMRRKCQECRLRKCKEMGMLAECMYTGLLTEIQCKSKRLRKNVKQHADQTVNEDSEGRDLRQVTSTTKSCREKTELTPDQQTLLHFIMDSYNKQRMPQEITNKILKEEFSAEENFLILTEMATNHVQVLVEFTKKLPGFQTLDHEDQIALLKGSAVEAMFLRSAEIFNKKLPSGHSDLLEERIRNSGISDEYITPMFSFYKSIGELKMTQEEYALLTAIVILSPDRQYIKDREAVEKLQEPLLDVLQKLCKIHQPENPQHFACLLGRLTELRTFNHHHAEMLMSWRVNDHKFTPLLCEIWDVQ
# [8] = molecular target: T7, Bile acid receptor (Homo sapiens); assay: Antagonist activity at FXR transfected in HEK293 cells by luciferase reporter gene assay; type: functional, cell-based
# [9] = molecular target: T8, Oxysterols receptor LXR-alpha (Homo sapiens) (UniProt Q13133); assay: Agonist activity at LXR; type: functional
# T8 sequence (whole entry): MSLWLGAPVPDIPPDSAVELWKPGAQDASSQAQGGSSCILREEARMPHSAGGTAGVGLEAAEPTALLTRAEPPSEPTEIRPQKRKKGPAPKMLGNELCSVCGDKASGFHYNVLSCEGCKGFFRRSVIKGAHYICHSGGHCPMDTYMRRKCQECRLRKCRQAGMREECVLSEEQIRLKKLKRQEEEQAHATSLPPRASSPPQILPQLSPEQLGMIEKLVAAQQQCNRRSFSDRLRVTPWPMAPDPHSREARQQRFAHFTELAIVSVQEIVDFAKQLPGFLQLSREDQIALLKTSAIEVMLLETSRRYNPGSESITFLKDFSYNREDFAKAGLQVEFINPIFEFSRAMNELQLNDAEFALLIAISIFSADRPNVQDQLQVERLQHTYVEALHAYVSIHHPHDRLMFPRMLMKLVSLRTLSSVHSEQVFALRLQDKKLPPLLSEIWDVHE
# [10] = molecular target: T8, Oxysterols receptor LXR-alpha (Homo sapiens); assay: Antagonist activity at LXR; type: functional
Compound,Emax [1],EC50 [2],Emax [3],EC50 [4],Emax [5],EC50 [6],Activity [7],Activity [8],Activity [9],Activity [10]
CCCOc1cc(N2C(=O)c3ccccc3C2=O)ccc1CCc1ccc(C[C@@H](CC)C(=O)O)cc1,70%,2.5 µM,8%,,7%,,,,,
CCCCOc1cc(N2C(=O)c3ccccc3C2=O)ccc1CCc1ccc(CC(CC)C(=O)O)cc1 (stereo not given),63%,1.8 µM,32%,3.2 µM,36%,7.9 µM,inactive,inactive,,
CCOc1cc(N2C(=O)c3ccccc3C2=O)ccc1CCc1ccc(C[C@@H](CC)C(=O)O)cc1,126%,1.1 µM,12%,9.7 µM,23%,6.9 µM,,,,
CCCOc1cc(N2C(=O)c3ccccc3C2=O)ccc1CCc1ccc(C[C@H](CC)C(=O)O)cc1,87%,1.7 µM,54%,1.8 µM,36%,5.2 µM,,,,
CCCOc1cc(N2C(=O)c3ccccc3C2=O)ccc1CCc1ccc(CC(CC)C(=O)O)cc1 (racemic),70%,1.7 µM,40%,2.9 µM,26%,6.9 µM,inactive,inactive,,
CC[C@@H](Cc1ccc(CCc2ccc(N3C(=O)c4ccccc4C3=O)cc2OC)cc1)C(=O)O,66%,8.9 µM,41%,7.3 µM,102%,7.1 µM,,,,
CCOc1cc(N2C(=O)c3ccccc3C2=O)ccc1CCc1ccc(C[C@H](CC)C(=O)O)cc1,69%,1.7 µM,29%,1.9 µM,62%,3.2 µM,,,,
CCOc1cc(N2C(=O)c3ccccc3C2=O)ccc1CCc1ccc(CC(CC)C(=O)O)cc1 (racemic),102%,1.4 µM,33%,4.8 µM,49%,9.3 µM,inactive,inactive,,

# The remaining lines, values ahead:
Emax [1],EC50 [2],Emax [3],EC50 [4],Emax [5],EC50 [6],Activity [7],Activity [8],Activity [9],Activity [10],Compound
20%,14 µM,7%,25 µM,21%,17 µM,,,,,CCC(Cc1ccc(CCc2ccc(N3C(=O)c4ccccc4C3=O)cc2O)cc1)C(=O)O (stereo not given)
0%,,1%,,31%,12 µM,inactive,inactive,inactive,inactive,O=C(O)CCCOc1ccc(CCc2ccc(N3C(=O)c4ccccc4C3=O)cc2)cc1
0%,,0%,,6%,,inactive,inactive,,,O=C(O)CCCCCOc1ccc(CCc2ccc(N3C(=O)c4ccccc4C3=O)cc2)cc1
4%,,4%,,7%,,,,,,O=C(O)CCCCc1ccc(CCc2ccc(N3C(=O)c4ccccc4C3=O)cc2)cc1
72%,6.6 µM,22%,14 µM,42%,11 µM,inactive,inactive,,,CCC(Cc1ccc(CCc2ccc(N3C(=O)c4ccccc4C3=O)cc2)cc1)C(=O)O (stereo not given)
14%,33 µM,0%,,2%,,,,,,O=C(O)c1ccc(CCc2ccc(N3C(=O)c4ccccc4C3=O)cc2)cc1
8%,,4%,,5%,,,,,,O=C(O)CCCCCCc1ccc(CCc2ccc(N3C(=O)c4ccccc4C3=O)cc2)cc1
53%,11 µM,27%,13 µM,7%,,inactive,inactive,inactive,inactive,O=C(O)CCc1ccc(CCc2ccc(N3C(=O)c4ccccc4C3=O)cc2)cc1
73%,3.4 µM,24%,11 µM,78%,8.5 µM,inactive,inactive,,,CCC(Cc1ccc(CCc2ccc(N3C(=O)c4ccccc4C3=O)cc2OC)cc1)C(=O)O (racemic)
29%,29 µM,10%,62 µM,6%,,inactive,inactive,inactive,inactive,O=C(O)COc1ccc(CCc2ccc(N3C(=O)c4ccccc4C3=O)cc2)cc1
103%,4.5 µM,8%,,40%,12 µM,,,,,CC[C@H](Cc1ccc(CCc2ccc(N3C(=O)c4ccccc4C3=O)cc2OC)cc1)C(=O)O
